Assay results: ChEMBL document CHEMBL1141179 (J Med Chem, 2005)
Bridge positions count the residues as written; N and C are the ends. Square brackets hold non-standard residues; d marks the D form. Peptide text beside a SMILES is read from it.

Key:
Rattus norvegicus [1] = species: Rattus norvegicus; assay: Relative potency of compound to inhibit glucagon secretion […]; format: functional
Rattus norvegicus [2] = species: Rattus norvegicus; assay: Relative potency of compound to inhibit growth hormone secretion in rat anterior pituitary cells; format: functional, Pituitary gland cell
Rattus norvegicus [3] = species: Rattus norvegicus; assay: Relative potency of compound to inhibit insulin secretion […]; format: functional
[4] = target: Somatostatin receptor type 5 (Homo sapiens, UniProt P35346); assay: Inhibition of 125I-[Leu8,D-Trp22,Tyr25]SRIF-28 binding to human somatostatin receptor type 5
Chain of Somatostatin receptor type 5 (P35346 whole entry): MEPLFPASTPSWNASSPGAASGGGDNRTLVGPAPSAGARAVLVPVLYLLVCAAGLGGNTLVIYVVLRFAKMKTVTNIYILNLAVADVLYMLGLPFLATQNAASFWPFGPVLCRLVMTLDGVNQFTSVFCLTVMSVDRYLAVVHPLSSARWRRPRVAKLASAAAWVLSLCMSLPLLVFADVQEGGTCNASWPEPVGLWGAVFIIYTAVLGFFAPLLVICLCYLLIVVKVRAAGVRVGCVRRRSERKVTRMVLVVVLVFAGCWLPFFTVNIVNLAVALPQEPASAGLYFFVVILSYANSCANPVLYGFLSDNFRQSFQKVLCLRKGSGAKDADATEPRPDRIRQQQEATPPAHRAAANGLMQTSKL
In short: (§1)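 Human sst1 or sst5 receptor stably expressed in CHO-K1 cells. 20 µm cryostat sections of cell membrane pellets were used for receptor autoradiography. IC50 (nM) came from competitive radioligand displacement. Values are mean ± SEM when N ≥ 3; otherwise mean with single values.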

[5] = target: Somatostatin receptor type 1 (Homo sapiens, UniProt P30872); assay: Inhibition of 125I-[Leu8,D-Trp22,Tyr25]SRIF-28 binding to human somatostatin receptor type 1; in short: as §1
Chain of Somatostatin receptor type 1 (P30872 whole entry): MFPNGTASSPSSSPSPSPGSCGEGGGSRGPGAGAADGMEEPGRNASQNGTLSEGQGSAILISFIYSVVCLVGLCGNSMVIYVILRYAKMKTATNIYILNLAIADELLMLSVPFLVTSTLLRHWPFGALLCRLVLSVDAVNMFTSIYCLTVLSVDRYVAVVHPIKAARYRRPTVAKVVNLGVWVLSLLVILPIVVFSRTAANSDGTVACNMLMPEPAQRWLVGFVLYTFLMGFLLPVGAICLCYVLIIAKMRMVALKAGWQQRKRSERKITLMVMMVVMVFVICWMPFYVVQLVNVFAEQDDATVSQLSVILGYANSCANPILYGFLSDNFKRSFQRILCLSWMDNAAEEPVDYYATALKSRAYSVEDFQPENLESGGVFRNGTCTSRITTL

[6] = target: Somatostatin receptor type 4 (Homo sapiens, UniProt P31391); assay: Inhibition of 125I-[Leu8,D-Trp22,Tyr25]SRIF-28 binding to human somatostatin receptor type 4
Chain of Somatostatin receptor type 4 (P31391 whole entry): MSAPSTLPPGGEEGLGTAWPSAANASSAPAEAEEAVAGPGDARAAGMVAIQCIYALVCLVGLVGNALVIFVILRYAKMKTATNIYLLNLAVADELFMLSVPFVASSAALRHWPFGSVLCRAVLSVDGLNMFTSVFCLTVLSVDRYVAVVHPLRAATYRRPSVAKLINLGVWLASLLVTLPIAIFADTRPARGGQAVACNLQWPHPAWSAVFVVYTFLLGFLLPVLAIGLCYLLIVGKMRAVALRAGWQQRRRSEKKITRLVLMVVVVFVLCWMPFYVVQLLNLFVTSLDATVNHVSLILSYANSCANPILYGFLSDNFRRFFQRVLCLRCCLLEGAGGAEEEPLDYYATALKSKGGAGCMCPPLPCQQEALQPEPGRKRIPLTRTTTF

[7] = target: Somatostatin receptor type 2 (Homo sapiens, UniProt P30874); assay: Inhibition of 125I-[Leu8,D-Trp22,Tyr25]SRIF-28 binding to human somatostatin receptor type 2
Chain of Somatostatin receptor type 2 (P30874 whole entry): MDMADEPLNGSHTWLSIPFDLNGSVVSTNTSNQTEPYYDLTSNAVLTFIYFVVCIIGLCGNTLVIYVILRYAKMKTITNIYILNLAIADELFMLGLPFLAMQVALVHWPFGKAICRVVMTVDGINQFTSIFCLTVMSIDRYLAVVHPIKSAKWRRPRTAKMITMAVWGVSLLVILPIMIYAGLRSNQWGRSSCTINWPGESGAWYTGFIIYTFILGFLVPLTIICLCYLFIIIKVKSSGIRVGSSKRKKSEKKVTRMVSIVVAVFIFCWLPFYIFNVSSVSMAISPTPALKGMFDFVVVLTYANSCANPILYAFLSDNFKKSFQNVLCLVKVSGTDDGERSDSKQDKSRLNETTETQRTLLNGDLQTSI
In short: (§2)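 Human sst2 or sst3 receptor stably expressed in CCL39 cells. 20 µm cryostat sections of cell membrane pellets were used for autoradiographic binding. IC50 (nM) came from competitive displacement. Values are mean ± SEM when N ≥ 3; otherwise mean with single values.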

[8] = target: Somatostatin receptor type 3 (Homo sapiens, UniProt P32745); assay: Inhibition of 125I-[Leu8,D-Trp22,Tyr25]SRIF-28 binding to human somatostatin receptor type 3; in short: as §2
Chain of Somatostatin receptor type 3 (P32745 whole entry): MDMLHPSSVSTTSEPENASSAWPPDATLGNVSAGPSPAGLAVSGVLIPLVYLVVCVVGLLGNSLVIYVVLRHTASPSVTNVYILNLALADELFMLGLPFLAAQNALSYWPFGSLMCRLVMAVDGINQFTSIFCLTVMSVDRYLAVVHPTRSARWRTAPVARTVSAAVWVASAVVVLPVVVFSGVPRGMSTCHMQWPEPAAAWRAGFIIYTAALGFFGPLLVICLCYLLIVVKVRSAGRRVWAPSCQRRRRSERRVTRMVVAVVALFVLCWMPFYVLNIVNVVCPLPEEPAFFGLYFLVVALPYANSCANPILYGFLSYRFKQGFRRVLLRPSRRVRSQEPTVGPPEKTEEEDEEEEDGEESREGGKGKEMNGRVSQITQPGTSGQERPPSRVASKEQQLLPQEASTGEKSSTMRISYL

IC50 [4] [µM]	IC50 [5] [µM]	IC50 [6] [µM]	IC50 [7] [µM]	IC50 [8] [µM]	Compound	Relative potency (Rattus norvegicus [1])	Relative potency (Rattus norvegicus [2])	Relative potency (Rattus norvegicus [3])
–	–	–	–	–	C[C@@H](O)[C@@H]1NC(=O)[C@H](CCCCN)NC(=O)[C@@H](Cc2c[nH]c3ccccc23)NC(=O)[C@H](Cc2ccccc2)NC(=O)[C@H](Cc2ccccc2)NC(=O)[C@@H](N)CSSC[C@@H](C(=O)O)NC(=O)[C@H](Cc2ccccc2)NC1=O (H-CFF[dW]KTFC-OH; disulfide 1-8)	7	4	45
–	–	–	–	–	C[C@@H](O)[C@@H]1NC(=O)[C@H](Cc2ccccc2)NC(=O)[C@H]([C@@H](C)O)NC(=O)[C@H](CCCCN)NC(=O)[C@@H](Cc2c[nH]c3ccccc23)NC(=O)[C@H](Cc2ccccc2)NC(=O)[C@H](Cc2ccccc2)NC(=O)[C@@H](N)CSSC[C@@H](C(=O)O)NC(=O)[C@H](CO)NC1=O	<1	110	700
–	–	–	–	–	C[C@@H](O)[C@@H]1NC(=O)[C@H](CCCCN)NC(=O)[C@@H](Cc2c[nH]c3ccccc23)NC(=O)[C@H](Cc2ccccc2)NC(=O)[C@H](Cc2ccccc2)NC(=O)[C@@H](N)CSSC[C@@H](C(=O)O)NC1=O	<1	0.07	<1
–	–	–	–	–	C[C@@H](O)[C@@H]1NC(=O)[C@H](Cc2ccccc2)NC(=O)[C@H]([C@@H](C)O)NC(=O)[C@H](CCCCN)NC(=O)[C@@H](Cc2c[nH]c3ccccc23)NC(=O)[C@H](Cc2ccccc2)NC(=O)[C@H](Cc2ccccc2)NC(=O)[C@H](CC(N)=O)NC(=O)[C@@H](N)CSSC[C@@H](C(=O)O)NC1=O	–	8	75
–	–	–	–	–	NCCCC[C@@H]1NC(=O)[C@@H](Cc2c[nH]c3ccccc23)NC(=O)[C@H](Cc2ccccc2)NC(=O)[C@H](Cc2ccccc2)NC(=O)[C@@H](N)CSSC[C@@H](C(=O)O)NC(=O)[C@H](Cc2ccccc2)NC1=O	<1	<0.01	<1
–	–	–	–	–	C[C@@H](O)[C@@H]1NC(=O)[C@H](CCCCN)NC(=O)[C@@H](Cc2c[nH]c3ccccc23)NC(=O)[C@H](Cc2ccccc2)NC(=O)[C@H](Cc2ccccc2)NC(=O)[C@H](CCCCN)NC(=O)[C@@H](N)CSSC[C@@H](C(=O)O)NC(=O)[C@H](Cc2ccccc2)NC1=O	115	15	310
–	–	–	–	–	C[C@@H](O)[C@@H]1NC(=O)[C@H](CCCCN)NC(=O)[C@@H](Cc2c[nH]c3ccccc23)NC(=O)[C@H](Cc2ccccc2)NC(=O)[C@H](Cc2ccccc2)NC(=O)[C@H](CC(N)=O)NC(=O)[C@@H](N)CSSC[C@@H](C(=O)O)NC(=O)[C@H](Cc2ccccc2)NC1=O	<1	<1	72
> 1	0.241	> 1	> 1	> 1	CC(C)NCc1ccc(C[C@@H]2NC(=O)[C@@H](Cc3c[nH]c4ccccc34)NC(=O)[C@@H]3CCC(=O)NCC[C@H](NC(=O)[C@H](Cc4ccccc4)NC(=O)[C@H]([C@@H](C)O)NC2=O)C(=O)N[C@@H](CO)C(=O)N[C@H](C(=O)O)CSSC[C@H](NC(=O)[C@@H](N)Cc2ccc(O)cc2)C(=O)N[C@@H](CCCCN)C(=O)N[C@@H](Cc2ccccc2)C(=O)N3)cc1	–	–	–
> 1	0.061	> 1	> 1	> 1	CC(C)NCc1ccc(C[C@@H]2NC(=O)[C@@H](Cc3c[nH]c4ccccc34)NC(=O)[C@@H]3CCC(=O)NCCCC(=O)NCC[C@H](NC(=O)[C@H](Cc4ccccc4)NC(=O)[C@H]([C@@H](C)O)NC2=O)C(=O)N[C@@H](CO)C(=O)N[C@H](C(=O)O)CSSC[C@H](NC(=O)[C@@H](N)Cc2ccc(O)cc2)C(=O)N[C@@H](CCCCN)C(=O)N[C@@H](Cc2ccccc2)C(=O)N3)cc1	–	–	–
> 1	0.089	> 1	> 1	> 1	CC(C)NCc1ccc(C[C@@H]2NC(=O)[C@@H](Cc3c[nH]c4ccccc34)NC(=O)[C@@H]3CCC(=O)NCCCC[C@H](NC(=O)[C@H](Cc4ccccc4)NC(=O)[C@H]([C@@H](C)O)NC2=O)C(=O)N[C@@H](CO)C(=O)N[C@H](C(=O)O)CSSC[C@H](NC(=O)[C@@H](N)Cc2ccc(O)c(I)c2)C(=O)N[C@@H](CCCCN)C(=O)N[C@@H](Cc2ccccc2)C(=O)N3)cc1	–	–	–
